Compound activity as filed in PubChem BioAssay.
RGS4 act: RGS4 potentiators or activators, primary screen, cell-based, HEK293 M3R inducible RGS4, calcium flux; B-score at 10 µM; hit rate 0.92% among 310,000; carbachol calcium flux Fluo4; active compounds read low;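 active = B-score of the integrated calcium signal more than 4 SD below the library mean, with starting fluorescence not abnormally high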;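 note: negative B-score means reduced calcium response which marks RGS4 activation or potentiation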
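Also added: carbachol at ECmax as muscarinic agonist stimulus; Assay system: HEK293 cells with stable M3R and inducible RGS4; Timing: overnight RGS4 induction, 30 min dye load 37 °C, 20 min compound RT; Measured by: Fluo4-AM (2 µM) calcium-flux fluorescence, kinetic read.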
MrgX1 antag: antagonists of human MrgX1 receptor, primary screen, HEK293 cells, Fluo-4 calcium flux. AID 588676, 2011. hit rate 1.3% among 310,000. B-score at 10 µM. Mas-related G-protein coupled receptor member X1 (Homo sapiens), Q96LB2. BAM8-22 antagonism; active compounds read low;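 active = calcium-response B-score plate-corrected more than 3 library SD below zero, starting fluorescence within 5 deviations, no agonist response on first addition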;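 note: peak minus trough fluorescence over baseline after final BAM8-22 challenge near maximal dose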
Target sequence (Q96LB2 whole entry, looked up): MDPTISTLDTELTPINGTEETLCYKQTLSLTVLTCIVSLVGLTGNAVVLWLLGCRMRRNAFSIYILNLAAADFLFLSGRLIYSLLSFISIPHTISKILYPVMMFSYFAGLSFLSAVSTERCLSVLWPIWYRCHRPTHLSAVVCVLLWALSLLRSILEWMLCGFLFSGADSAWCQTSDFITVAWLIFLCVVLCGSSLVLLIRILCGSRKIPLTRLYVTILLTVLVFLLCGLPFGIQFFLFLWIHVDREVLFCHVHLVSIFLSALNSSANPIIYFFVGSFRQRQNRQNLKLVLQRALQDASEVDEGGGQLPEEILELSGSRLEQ
MrgX1 allo act: positive allosteric modulators of MrgX1, primary screen, HEK293 cells, Fluo-4 calcium flux; FDSS; active compounds read high; B-score at 10 µM; hit rate 0.63% among 310,000; AID 588675, 2011;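 active = plate-corrected calcium response at least 3 library SD above typical, normal starting fluorescence, not activating the receptor alone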;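 note: compound read alongside a low EC10 to EC30 dose of BAM8-22 agonist; peak minus trough fluorescence over baseline measured at the second addition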
MrgX1 ag: agonists of human MrgX1 receptor, primary screen, HEK293 cells, Fluo-4 calcium flux | Fluo-4 calcium fluorescence, agonist mode; active compounds read high | B-score at 10 µM | hit rate 0.44% among 310,000;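 active = calcium response B-score plate-corrected fluorescence ratio at least 3 library SD, with starting fluorescence B-score inside 5 SD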
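Material: MrgX1-expressing HEK293 cells; input: 15,000 cells per well; doses: test compound given as first of three sequential additions; schedule: overnight plating before 1 h dye loading; technique: Fluo-4 NW calcium-flux fluorescence, kinetic read; evaluation: baseline-normalised fluorescence change ratio, B-scored; control set: plate-wise positive and negative controls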
RGS4 block: RGS4 inhibitors, primary screen, cell-based, HEK293 M3R inducible RGS4, calcium flux; Regulator of G-protein signaling 4 (Homo sapiens), P49798; Fluo-4 calcium flux; active compounds read high; triggered by carbachol at its EC20; B-score at 10 µM; hit rate 0.45% among 310,000;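 active = B-score, a plate-corrected calcium signal, over three deviations above library mean, with baseline fluorescence within five deviations of library mean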;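 note: RGS4 expression induced by doxycycline in cells with stable M3 receptor; B-score is computed from the integrated fluorescence ratio over baseline after carbachol; higher B-score means a larger calcium signal and so more RGS4 inhibition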
Target sequence (P49798 whole entry, looked up): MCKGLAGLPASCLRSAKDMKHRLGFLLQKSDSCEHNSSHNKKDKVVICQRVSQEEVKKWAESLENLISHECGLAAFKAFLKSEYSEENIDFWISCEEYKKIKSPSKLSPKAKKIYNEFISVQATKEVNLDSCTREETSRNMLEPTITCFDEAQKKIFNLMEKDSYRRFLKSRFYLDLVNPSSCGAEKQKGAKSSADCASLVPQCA
RGS4 act valid: reduced carbachol calcium response, RGS4-induced M3R cells, confirmation, RGS4 activator project, cell-based, HEK293 M3R/RGS4 inducible, calcium flux, duplicate. carbachol calcium flux Fluo4. shares compounds with RGS4 act. hit rate 89% among 1,100. inhibition, % at 10 µM;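 active = inhibition above 3 SD of the buffer control wells, cut at about 41% in these data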;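 note: signal is the integrated peak-minus-minimum Fluo4 fluorescence over baseline ratio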
M3R Ca counter: activity in cells without induced RGS4 expression | shares compounds with RGS4 act | HEK293 M3R non-induced RGS4, Fluo4 calcium flux; after carbachol challenge at its EC90 | inhibition, % at 10 µM | hit rate 82% among 1,100 | AID 602283;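 active = inhibition exceeding 3 SD of buffer-only control wells, cut at about 26% in these data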;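 note: percent drop in integrated peak-minus-baseline over baseline Fluo4 ratio after carbachol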
RGS4 block valid: enhanced carbachol calcium response, M3R/RGS4 cells, RGS4 inhibitor project, cell-based, validation screen, HEK293 M3R/RGS4, calcium flux | shares compounds with RGS4 block | carbachol calcium Fluo-4 fluorescence; carbachol added at its EC20; 0 = buffer wells, 100 = carbachol control | calcium response, % at 10 µM | hit rate 65% among 1,700 | AID 492999, 2010;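 active = duplicate-averaged calcium response above the buffer-only control mean plus 5 SD of those controls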;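 note: integrated fluorescence ratio F max minus min over baseline F0; higher response in RGS4-induced cells means RGS4 inhibition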
M3R Ca ctr: carbachol calcium response in non-induced M3R cells, confirmation, counter-screen for RGS4 inhibitor project, cell-based, HEK293 M3R; shares compounds with RGS4 block; carbachol calcium Fluo-4; submaximal (EC20) carbachol stimulus; buffer wells 0%, carbachol control wells 100%; activity (percent), % at 10 µM; hit rate 20% among 1,900; AID 493000, 2010; call rule not given here;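 note: RGS4 induction absent so cells express M3R without RGS4; higher means more calcium signal and flags a non-specific hit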
M3R basal Ca ctr: second counter-screen for RGS4 inhibitors: non-induced cells without carbachol; shares compounds with RGS4 block; HEK293 M3R/RGS4 non-induced, Fluo-4 calcium, no carbachol; normalised: buffer wells 0%, carbachol wells 100%; calcium response (agonist-mode artifact), % at 10 µM; hit rate 22% among 1,900;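 active = duplicate-averaged calcium rise in uninduced cells above buffer wells' mean plus 5 SD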
Hits are given with their value. An excerpt weighted towards active compounds, which were near 3.5% of everything screened.

Screening CC[C@@H](CO)C1CC2NC3CC4(c5ccccc5N(C)[C@@H]24)C(O)C31 (stereo partly specified) returned RGS4 act inactive, MrgX1 antag inactive, MrgX1 allo act inactive, MrgX1 ag inactive and RGS4 block inactive.
`CC(=O)c1cn(CC(=O)NCCc2c[nH]c3ccccc23)c2ccccc12` gave RGS4 act inactive, MrgX1 antag inactive, MrgX1 allo act inactive, MrgX1 ag inactive and RGS4 block inactive.
Screening OC(C#CCN1CCOCC1)(c1ccccc1)C1CCCC1 (stereo unspecified) returned RGS4 act -8.9, MrgX1 antag inactive, MrgX1 allo act inactive, MrgX1 ag inactive, RGS4 block inactive, RGS4 act valid 56 and M3R Ca counter 84.
Cc1ncc(CN2CCCC(C(=O)c3ccc(C(C)(C)C)cc3)C2)s1 (stereo unspecified) was read as RGS4 act inactive, MrgX1 antag inactive, MrgX1 allo act inactive, MrgX1 ag inactive and RGS4 block inactive.
For Cc1ccccc1C(O)(Cc1ccccc1)C1CN2CCC1CC2 (stereo unspecified) the results were RGS4 act -8.2, MrgX1 antag inactive, MrgX1 allo act inactive, MrgX1 ag inactive, RGS4 block inactive, RGS4 act valid 92 and M3R Ca counter 88.
`CCC1(OC(=O)c2ccccc2)CC(C)N(C)CC1C` (stereo unspecified) gave RGS4 act inactive, MrgX1 antag inactive, MrgX1 allo act inactive, MrgX1 ag inactive and RGS4 block inactive.
For O=C(Cn1cc(C=C2C(=O)NC(=O)NC2=O)c2ccccc21)NCC1CCCO1 (stereo unspecified) the results were RGS4 act inactive, MrgX1 antag inactive, MrgX1 allo act inactive, MrgX1 ag inactive and RGS4 block inactive.
`N[C@@H](Cc1cc(Br)c(O)c(Br)c1)C(=O)O` gave RGS4 act inactive, MrgX1 antag inactive, MrgX1 allo act inactive, MrgX1 ag inactive, RGS4 block 6.7, RGS4 block valid 12%, M3R Ca ctr inactive and M3R basal Ca ctr inactive.
`Cc1cccc(OP(=O)(NCc2ccccc2)Oc2cccc(C)c2)c1` gave RGS4 act inactive, MrgX1 antag inactive, MrgX1 allo act inactive, MrgX1 ag inactive and RGS4 block inactive.
Cc1nn(Cc2ccccc2)c(C)c1C=C1C(=O)NC(=O)NC1=O was read as RGS4 act inactive, MrgX1 antag inactive, MrgX1 allo act inactive, MrgX1 ag inactive, RGS4 block inactive, RGS4 block valid inactive, M3R Ca ctr inactive and M3R basal Ca ctr inactive.
For O=C(CN1CC(c2ccccc2)CC1=O)Nc1cccc(F)c1 (stereo unspecified) the results were RGS4 act inactive, MrgX1 antag inactive, MrgX1 allo act inactive, MrgX1 ag inactive and RGS4 block inactive.
`O=C(c1ccc(C(F)(F)F)cc1)C1CCCN(C2CCSCC2)C1` (stereo unspecified) gave RGS4 act -12, MrgX1 antag inactive, MrgX1 allo act inactive, MrgX1 ag inactive, RGS4 block inactive, RGS4 act valid 90 and M3R Ca counter 48.
`COc1ccccc1-n1c(-c2ccccc2Cl)nc2ccccc2c1=O` gave RGS4 act inactive, MrgX1 antag inactive, MrgX1 allo act inactive, MrgX1 ag inactive and RGS4 block inactive.
For Cc1[nH]c2ccc(OC(F)(F)F)cc2c1CCNCc1cccc([N+](=O)[O-])c1 the results were RGS4 act inactive, MrgX1 antag inactive, MrgX1 allo act inactive, MrgX1 ag inactive and RGS4 block inactive.
O=C1CN(O)C(c2ccccc2)=c2cc(Cl)ccc2=N1 was read as RGS4 act inactive, MrgX1 antag inactive, MrgX1 allo act inactive, MrgX1 ag inactive and RGS4 block inactive.
Cc1cc(Cc2c(O)[nH]c(=S)[nH]c2=O)ccc1OC(C)C was read as RGS4 act inactive, MrgX1 antag inactive, MrgX1 allo act inactive, MrgX1 ag inactive and RGS4 block inactive.
CSc1ccc(C(=O)C2CCCN(Cc3cccnc3)C2)cc1 (stereo unspecified) was read as RGS4 act -8.5, MrgX1 antag inactive, MrgX1 allo act inactive, MrgX1 ag inactive, RGS4 block inactive, RGS4 act valid 68 and M3R Ca counter 26.
`COc1ccc(N2C(=O)NC(=O)/C(=C\c3cn(CC(=O)N4CCOCC4)c4ccccc34)C2=O)c(OC)c1` gave RGS4 act inactive, MrgX1 antag inactive, MrgX1 allo act inactive, MrgX1 ag inactive, RGS4 block 8.7, RGS4 block valid 16%, M3R Ca ctr inactive and M3R basal Ca ctr 8.5%.
`CN1CC=C(/C=C/c2ccc(-c3ccccc3)cc2)CC1` gave RGS4 act -8.7, MrgX1 antag inactive, MrgX1 allo act inactive, MrgX1 ag inactive, RGS4 block inactive, RGS4 act valid 66 and M3R Ca counter 31.
CC(Cc1ccccc1Sc1ccccc1O)N(C)C (stereo unspecified) was read as RGS4 act -8.6, MrgX1 antag inactive, MrgX1 allo act inactive, MrgX1 ag inactive, RGS4 block inactive, RGS4 act valid 93 and M3R Ca counter 91.
Screening CC/C(=N\N1CCCCC1)c1c(O)[nH]c(=O)[nH]c1=O returned RGS4 act inactive, MrgX1 antag inactive, MrgX1 allo act inactive, MrgX1 ag inactive, RGS4 block 4.7, RGS4 block valid 8.5%, M3R Ca ctr inactive and M3R basal Ca ctr inactive.
`O=[N+]([O-])c1ccc(N2CCCC2)c2ncccc12` gave RGS4 act inactive, MrgX1 antag inactive, MrgX1 allo act inactive, MrgX1 ag inactive and RGS4 block inactive.
